Key:
Homo sapiens = organism: Homo sapiens; experiment: Selectivity ratio of Kd(app) for amyloid beta (1 to 42) (unknown origin) aggregates to Kd(app) for recombinant human tau (441 amino acid residues) aggregates
Procedure, shortened: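 Human 441-aa tau, expressed in E. coli, was aggregated at 1 mg/mL (MES pH 6.8, 0.1 mg/mL heparin, 37 °C, 3 days, shaking). Aβ1–42 was aggregated at 0.25 mg/mL (PBS pH 7.4, 37 °C, 42 h). Aggregates were incubated 30 min at room temperature with ligand, and fluorescence read at ex 440 nm, em 510 nm (tau) or 480 nm (Aβ). Apparent Kd came from saturation curves over six independent experiments, and the ratio is Kd(Aβ)/Kd(tau).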

[1] = target: Amyloid-beta precursor protein (Homo sapiens, UniProt P05067); experiment: Binding affinity to amyloid beta (1 to 42) (unknown origin) aggregates assessed as apparent dissociation constant after 30 mins by fluorescence spectroscopic analysis; details: read-out: Kd(app)
Procedure, shortened: (§1)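 Tau: human 441-aa tau expressed in E. coli, aggregated at 1 mg/mL in MES buffer pH 6.8 with 0.1 mg/mL heparin, 37 °C for 3 days with shaking. Abeta1-42 aggregated at 0.25 mg/mL in PBS pH 7.4, 37 °C for 42 h with shaking. Aggregates at final 10 µg/mL were incubated with ligand (final 0.02–10 µM) for 30 min at room temperature. Apparent Kd was taken from fluorescence saturation curves at ex 440 nm, em 510 nm (tau) or em 480 nm (Abeta). Mean ± SEM of six independent experiments.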

[2] = target: Microtubule-associated protein tau (Homo sapiens, UniProt P10636); experiment: Binding affinity to recombinant human tau (441 amino acid residues) aggregates expressed in Escherichia coli assessed as apparent dissociation constant after 30 mins by fluorescence spectroscopic analysis; details: read-out: Kd(app); procedure, shortened: as §1
Microtubule-associated protein tau, sequence (P10636 whole entry): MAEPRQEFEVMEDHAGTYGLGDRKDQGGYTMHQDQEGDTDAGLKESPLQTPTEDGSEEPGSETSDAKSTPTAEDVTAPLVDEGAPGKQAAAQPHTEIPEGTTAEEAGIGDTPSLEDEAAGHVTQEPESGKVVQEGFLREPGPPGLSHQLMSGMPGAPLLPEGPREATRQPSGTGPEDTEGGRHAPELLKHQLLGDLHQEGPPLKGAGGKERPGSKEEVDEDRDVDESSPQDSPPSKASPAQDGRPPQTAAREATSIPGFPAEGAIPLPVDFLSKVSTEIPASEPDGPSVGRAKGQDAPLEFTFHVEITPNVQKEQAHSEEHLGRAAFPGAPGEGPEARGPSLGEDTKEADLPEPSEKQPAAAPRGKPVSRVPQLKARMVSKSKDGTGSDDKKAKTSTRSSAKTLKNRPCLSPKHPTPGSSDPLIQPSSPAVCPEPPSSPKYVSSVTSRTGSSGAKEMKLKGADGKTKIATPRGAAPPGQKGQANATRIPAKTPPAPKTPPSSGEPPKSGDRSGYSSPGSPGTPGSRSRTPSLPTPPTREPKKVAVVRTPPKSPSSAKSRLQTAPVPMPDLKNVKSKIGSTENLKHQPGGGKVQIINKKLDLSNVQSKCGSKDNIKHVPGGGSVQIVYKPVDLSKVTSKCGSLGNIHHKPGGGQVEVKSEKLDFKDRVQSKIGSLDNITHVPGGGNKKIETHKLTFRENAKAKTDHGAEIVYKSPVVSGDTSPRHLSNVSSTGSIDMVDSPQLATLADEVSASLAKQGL

Amyloid-beta precursor protein, sequence (P05067 whole entry): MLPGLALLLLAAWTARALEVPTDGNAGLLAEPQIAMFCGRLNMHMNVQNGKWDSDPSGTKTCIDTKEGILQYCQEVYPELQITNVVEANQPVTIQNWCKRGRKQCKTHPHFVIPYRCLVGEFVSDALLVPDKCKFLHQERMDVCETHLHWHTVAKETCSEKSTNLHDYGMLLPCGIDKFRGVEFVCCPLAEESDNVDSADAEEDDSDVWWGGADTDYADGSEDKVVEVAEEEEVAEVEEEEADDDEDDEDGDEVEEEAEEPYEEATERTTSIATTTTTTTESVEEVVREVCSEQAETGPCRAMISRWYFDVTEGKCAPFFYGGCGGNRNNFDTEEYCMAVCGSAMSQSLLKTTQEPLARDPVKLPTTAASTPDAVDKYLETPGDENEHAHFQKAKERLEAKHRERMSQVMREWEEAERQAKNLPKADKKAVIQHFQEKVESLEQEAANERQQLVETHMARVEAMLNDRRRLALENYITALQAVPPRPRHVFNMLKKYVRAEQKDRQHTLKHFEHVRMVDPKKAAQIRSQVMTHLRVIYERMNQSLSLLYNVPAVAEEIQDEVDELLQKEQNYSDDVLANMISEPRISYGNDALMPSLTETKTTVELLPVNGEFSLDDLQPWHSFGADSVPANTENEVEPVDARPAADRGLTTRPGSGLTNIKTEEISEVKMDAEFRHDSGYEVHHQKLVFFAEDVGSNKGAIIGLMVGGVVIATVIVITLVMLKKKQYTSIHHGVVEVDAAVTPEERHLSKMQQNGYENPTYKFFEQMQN

CNc1ccc(/C=C/c2nc3ccc(I)cc3[nH]2)cc1
Selectivity ratio (Homo sapiens): 0.93 | Kd [1]: 420 nM | Kd [2]: 450 nM

— ChEMBL document CHEMBL2384977, “Synthesis and biological evaluation of novel styryl benzimidazole derivatives as probes for imaging of neurofibrillary tangles in Alzheimer's disease” (Bioorg Med Chem, 2013)
